Measurements reported in ChEMBL document CHEMBL3421533, “The Discovery of Orally Bioavailable Tyrosine Threonine Kinase (TTK) Inhibitors: 3-(4-(heterocyclyl)phenyl)-1H-indazole-5-carboxamides as Anticancer Agents” (J Med Chem, 2015).
pIC50: −log10 of the molar value.

Legend:
[1] = biological target: T1, Dual specificity protein kinase TTK (Homo sapiens, UniProt P33981); test: Inhibition of amino terminal GST-fused full length human TTK using His6-SUMO-TTK-N as substrate preincubated for 15 mins prior to ATP addition by indirect ELISA detection system
T1 sequence (P33981 whole entry): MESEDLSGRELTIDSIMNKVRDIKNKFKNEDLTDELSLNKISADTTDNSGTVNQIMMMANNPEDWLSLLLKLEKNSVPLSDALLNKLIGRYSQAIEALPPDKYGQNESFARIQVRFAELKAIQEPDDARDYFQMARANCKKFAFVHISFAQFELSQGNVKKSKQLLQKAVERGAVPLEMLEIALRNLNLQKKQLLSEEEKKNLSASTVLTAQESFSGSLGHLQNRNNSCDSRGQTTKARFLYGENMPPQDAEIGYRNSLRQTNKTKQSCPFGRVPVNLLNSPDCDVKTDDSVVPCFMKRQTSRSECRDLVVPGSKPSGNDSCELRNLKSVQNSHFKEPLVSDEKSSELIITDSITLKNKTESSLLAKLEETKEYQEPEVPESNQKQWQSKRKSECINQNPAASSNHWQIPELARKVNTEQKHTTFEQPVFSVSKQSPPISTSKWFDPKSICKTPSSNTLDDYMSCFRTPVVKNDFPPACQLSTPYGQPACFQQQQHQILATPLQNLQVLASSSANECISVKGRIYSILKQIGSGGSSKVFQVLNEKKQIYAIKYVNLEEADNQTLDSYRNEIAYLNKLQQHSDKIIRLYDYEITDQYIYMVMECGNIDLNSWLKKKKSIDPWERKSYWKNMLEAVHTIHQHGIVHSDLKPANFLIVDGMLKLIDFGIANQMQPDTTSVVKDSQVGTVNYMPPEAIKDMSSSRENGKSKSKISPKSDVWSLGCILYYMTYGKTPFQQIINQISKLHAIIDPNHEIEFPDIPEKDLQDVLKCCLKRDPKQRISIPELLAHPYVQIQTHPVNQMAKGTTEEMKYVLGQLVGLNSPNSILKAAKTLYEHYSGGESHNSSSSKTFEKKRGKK

[2] = Cytotoxicity against human HCT116 cells after 5 days by sulforhodamine B assay; type: functional, HCT-116; details: Homo sapiens, HCT-116, 120 h
Outline: (§1)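 Cancer lines were seeded at 800–6000 cells per well according to growth rate, 24 h before compound overlay. After culture, cells were fixed in situ and stained with sulforhodamine B. GI50 values were derived by curve fitting.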

MDA-MB-468 = test: Cytotoxicity against human MDA-MB-468 cells after 5 days by sulforhodamine B assay; type: functional; details: Homo sapiens, MDA-MB-468, 120 h; outline: as §1
[3] = biological target: Aurora kinase B/Inner centromere protein (Homo sapiens, UniProt Q96GD4); test: Inhibition of AURKB/INCENP (unknown origin) preincubated for 15 mins prior to ATP addition by FRET-based homogenous assay; type: protein-complex assay
Outline: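 The enzyme was AURKB/INCENP in a FRET-based homogeneous assay run to kit specifications, with ATP at 128 μM. […] Each IC50 came from a single determination, reported with its standard fitting error.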

[4] = Cmax in athymic CD1 nude mouse at 10 mg/kg, po by LC-MS/MS analysis; type: ADME, organism-based; parameters: dose 10 mg/kg, route oral; details: athymic CD1 nude, in vivo
[5] = AUC in athymic CD1 nude mouse at 10 mg/kg, po by LC-MS/MS analysis; type: ADME, organism-based; parameters: dose 10 mg/kg, route oral; details: plasma
[6] = Cytotoxicity against human OVCAR3 cells after 5 days by sulforhodamine B assay; type: functional, OVCAR-3; details: Homo sapiens, OVCAR-3, 120 h
Cytochrome P450 3A4 = Cytochrome P450 3A4 (Homo sapiens, UniProt P08684); test: Inhibition of human CYP3A4 using BFC as substrate preincubated for 10 mins followed by enzyme/substrate addition measured after 30 mins by fluorescence assay; type: ADME
[7] = Half life in mouse liver microsomes at 1 uM by LC-MS analysis; type: ADME; details: liver microsomes
[8] = Half life in rat liver microsomes at 1 uM by LC-MS analysis; type: ADME; details: liver microsomes
[9] = AUCinfinity in athymic CD1 nude mouse at 10 mg/kg, po by LC-MS/MS analysis; type: ADME, organism-based, Plasma; parameters: time infinity, dose 10 mg/kg, route oral; details: athymic CD1 nude, plasma
[10] = Clearance in Sprague-Dawley rat at 1 mg/kg, iv by LC-MS/MS analysis; type: ADME, organism-based; parameters: dose 1 mg/kg, route intravenous; details: in vivo
[11] = Half life in Sprague-Dawley rat at 1 mg/kg, iv by LC-MS/MS analysis; type: ADME, organism-based; parameters: dose 1 mg/kg, route intravenous; details: in vivo
[12] = AUCinfinity in Sprague-Dawley rat at 1 mg/kg, iv by LC-MS/MS analysis; type: ADME, organism-based; parameters: time infinity, dose 1 mg/kg, route intravenous; details: plasma
[13] = AUCinfinity in Sprague-Dawley rat at 5 mg/kg, po by LC-MS/MS analysis; type: ADME, organism-based; parameters: time infinity, dose 5 mg/kg, route oral; details: plasma
[14] = Oral bioavailability in Sprague-Dawley rat at 5 mg/kg by LC-MS/MS analysis; type: ADME, organism-based; details: in vivo
Homo sapiens = species on record: Homo sapiens; test: Selectivity ratio of IC50 for AURKB/INCENP (unknown origin) to IC50 for amino terminal GST-fused full length human TTK

Chain of Cytochrome P450 3A4 (P08684 whole entry): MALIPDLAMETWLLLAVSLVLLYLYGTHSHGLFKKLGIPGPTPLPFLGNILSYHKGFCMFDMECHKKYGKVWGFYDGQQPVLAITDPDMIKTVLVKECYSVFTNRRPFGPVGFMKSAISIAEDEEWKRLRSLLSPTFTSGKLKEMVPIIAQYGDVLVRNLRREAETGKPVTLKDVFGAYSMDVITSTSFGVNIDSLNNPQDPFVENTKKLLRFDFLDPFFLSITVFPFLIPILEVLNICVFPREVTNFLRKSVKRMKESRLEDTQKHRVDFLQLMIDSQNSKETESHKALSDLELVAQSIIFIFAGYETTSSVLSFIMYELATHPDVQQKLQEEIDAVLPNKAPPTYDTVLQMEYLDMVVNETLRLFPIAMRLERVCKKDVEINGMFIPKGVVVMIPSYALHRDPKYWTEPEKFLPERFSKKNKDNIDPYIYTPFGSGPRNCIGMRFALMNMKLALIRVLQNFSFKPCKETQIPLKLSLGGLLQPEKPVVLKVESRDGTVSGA
Chain of Aurora kinase B/Inner centromere protein (Q96GD4 whole entry): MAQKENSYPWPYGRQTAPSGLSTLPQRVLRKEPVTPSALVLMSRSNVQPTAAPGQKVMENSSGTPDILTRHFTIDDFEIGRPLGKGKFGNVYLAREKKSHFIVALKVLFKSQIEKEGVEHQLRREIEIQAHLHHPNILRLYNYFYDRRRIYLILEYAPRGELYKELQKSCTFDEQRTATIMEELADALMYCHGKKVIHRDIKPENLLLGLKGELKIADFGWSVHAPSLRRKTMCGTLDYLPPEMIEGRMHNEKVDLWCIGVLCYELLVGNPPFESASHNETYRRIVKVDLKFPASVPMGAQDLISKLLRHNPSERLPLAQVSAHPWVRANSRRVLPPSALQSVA
Chain of Aurora kinase B/Inner centromere protein (Q9NQS7 whole entry, further chain): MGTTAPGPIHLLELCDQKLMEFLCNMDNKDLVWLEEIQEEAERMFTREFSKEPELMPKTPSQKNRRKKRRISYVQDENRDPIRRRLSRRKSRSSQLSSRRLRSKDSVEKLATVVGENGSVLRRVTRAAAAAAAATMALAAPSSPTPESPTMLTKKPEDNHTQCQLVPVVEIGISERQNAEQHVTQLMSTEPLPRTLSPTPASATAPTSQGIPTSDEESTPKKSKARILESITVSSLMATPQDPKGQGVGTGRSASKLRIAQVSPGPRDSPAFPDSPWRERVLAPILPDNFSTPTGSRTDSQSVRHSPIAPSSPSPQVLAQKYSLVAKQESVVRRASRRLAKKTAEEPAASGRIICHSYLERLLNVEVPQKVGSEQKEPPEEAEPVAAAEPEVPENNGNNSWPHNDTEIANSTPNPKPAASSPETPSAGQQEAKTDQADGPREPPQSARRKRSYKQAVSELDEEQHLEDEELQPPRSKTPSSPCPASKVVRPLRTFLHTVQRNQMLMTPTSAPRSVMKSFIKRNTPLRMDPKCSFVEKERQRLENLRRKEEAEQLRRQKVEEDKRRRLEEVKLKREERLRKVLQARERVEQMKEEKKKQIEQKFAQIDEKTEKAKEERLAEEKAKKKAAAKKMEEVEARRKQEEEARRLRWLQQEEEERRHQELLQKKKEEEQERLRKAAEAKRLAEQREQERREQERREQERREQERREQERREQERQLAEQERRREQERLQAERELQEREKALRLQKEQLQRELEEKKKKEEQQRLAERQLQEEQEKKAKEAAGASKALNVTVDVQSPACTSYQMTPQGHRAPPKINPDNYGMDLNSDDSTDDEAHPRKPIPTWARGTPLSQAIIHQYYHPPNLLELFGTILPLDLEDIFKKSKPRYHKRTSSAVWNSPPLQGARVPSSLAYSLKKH

SMILES	pIC50 [1]	Cmax [4]	AUC [5]	Ratio IC50 (Homo sapiens)	GI50 [2]	GI50 (MDA-MB-468)	pIC50 [3]	GI50 [6]	pIC50 (Cytochrome P450 3A4)	half-life at 1 µM [7]	half-life at 1 µM [8]	AUC(0-inf) [9]	clearance [10]	half-life [11]	AUC(0-inf) [12]	AUC(0-inf) [13]	bioavailability [14]
O=C(N[C@@H](c1ccccn1)C1CC1)c1ccc2[nH]nc(-c3ccc(N4C5CCC4COC5)cc3)c2c1	8.70	1500 ng/mL			21 nM	130 nM	5.92	150 nM	5.85	> 60 min	> 60 min	2100 ng·h/mL	71 mL/min/kg	24 min	240 ng·h/mL	890 ng·h/mL	75%
NS(=O)(=O)c1cccc(-c2n[nH]c3ccc(NC(=O)C(c4ccsc4)N4CCCC4)cc23)c1 (racemic)		7 ng/mL	25 ng·h/mL		39 nM	87 nM											
O=C(N[C@H](c1ncccn1)C1CCCC1)c1ccc2[nH]nc(-c3ccc(N4[C@H]5CC[C@H]4CC(O)C5)cc3)c2c1 (stereo partly specified)	8.96	750 ng/mL			1 nM	14 nM	6.21	20 nM		> 60 min	> 60 min	970 ng·h/mL	125 mL/min/kg	43.8 min	130 ng·h/mL	140 ng·h/mL	21%
O=CN1[C@@H]2CC[C@H]1C[C@@H](Oc1ccc(-c3n[nH]c4ccc(C(=O)NC(c5ccsc5)C5CCC5)cc34)cc1)C2 (mixture of isomers)	8.60	33 ng/mL	30 ng·h/mL		41 nM	110 nM	5.92										
O=C(N[C@H](c1ccccn1)C1CCCC1)c1ccc2[nH]nc(-c3ccc(N4C5CCC4COC5)cc3)c2c1							5.85		6.03								39%
CN1CCN(c2ccc(-c3n[nH]c4ccc(NC(=O)C(c5ccsc5)N5CCCC5)cc34)cc2)CC1 (racemic)	8.13	180 ng/mL	590 ng·h/mL		57 nM	250 nM											
CC(C)CC(NC(=O)c1ccc2[nH]nc(-c3ccc(O[C@H]4C[C@H]5CC[C@@H](C4)N5C=O)cc3)c2c1)c1ccccn1 (mixture of isomers)	8.52	280 ng/mL	660 ng·h/mL		64 nM	150 nM	6.52		6.39								

The next lines start with results.

pIC50 [1]	Cmax [4]	AUC [5]	Ratio IC50 (Homo sapiens)	SMILES	GI50 [2]	GI50 (MDA-MB-468)	pIC50 [3]	GI50 [6]	pIC50 (Cytochrome P450 3A4)	half-life at 1 µM [7]	half-life at 1 µM [8]	AUC(0-inf) [9]	clearance [10]	half-life [11]	AUC(0-inf) [12]	AUC(0-inf) [13]	bioavailability [14]
8.12	160 ng/mL	480 ng·h/mL		CN1CCN(c2ccc(-c3n[nH]c4ccc(C(=O)NCC5(N6CCOCC6)CCCCC5)cc34)cc2)CC1	12 nM	180 nM	6.36										
7.77	3900 ng/mL	13500 ng·h/mL		O=C(NC(c1ccccc1)C1CC1)c1ccc2[nH]nc(-c3ccc(N4CCOCC4)cc3)c2c1 (racemic)	86 nM	330 nM	6.72										
8.82	1200 ng/mL		> 100	O=C(N[C@H](CC1CC1)c1ccccn1)c1ccc2[nH]nc(-c3ccc(N4[C@H]5CC[C@H]4CC(O)C5)cc3)c2c1 (stereo partly specified)	16 nM	27 nM	5.92		5.89	> 60 min	> 60 min	1900 ng·h/mL	57 mL/min/kg	22.8 min	290 ng·h/mL	270 ng·h/mL	19%
7.96	3500 ng/mL	7900 ng·h/mL		O=C(Nc1ccc2[nH]nc(-c3ccc(N4CCOCC4)cc3)c2c1)C(c1ccsc1)N1CCCC1 (racemic)	27 nM	160 nM											
